Reference: the RNAGym collection of RNA variant scans (doi:10.1126/science.aae0568)
Fewer inactive variants are shown than the library holds.

B1: tRNA (parent)
chain: GUUCCGUUGGCGUAAUGGUAACGCGUCUCCCUCCUAAGGAGAAGACUGCGGGUUCGAGUCCCGUACGGAACG

Variants of: B1
Assay: yeast fitness relative to wild type (ratio to wild type); higher = fitter; tRNA-Arg(CCU), competitive growth, 37 C, YPD
Procedure, shortened: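 Gene amplicons from the start population and from each of six end populations were read by 100-nucleotide paired-end sequencing. Those end populations came from pooled Saccharomyces cerevisiae strains carrying tRNA-Arg(CCU) gene variants at the native locus, competed in YPD at 37°C for 24 hours. Fitness relative to wild type was worked out from changes in genotype frequencies. Genotypes needed ≥ 100 starting reads, and estimates < 0.5 were set to 0.5.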

Variant | yeast fitness
GUUCCAUUGGUGUAAUGGUAACGCGUCUCCCUCCUAAGGAGAAGACUGCGGGUUCGAGUCCCGUACGGACCG [G6A C11U A70C] | 0.578
GUUCCAUUGGUGUAAUGGUAAGGCGUCUCCCUCCUAAGGAGAAGACAGCGGGUUCGAGUUCCGUACGGAACG [G6A C11U C22G U47A C60U] | ≤ 0.5
GUUCCAUUGGUGUAAUGGUAAUGCGUCUCCCUCCUAAGGAGAAGACUGCGGGUUCGAGUCCCGUACGGAACG [G6A C11U C22U] | 0.566
GUUCCAUUGGUGUAAUGGUAACGUGUCUCCCUCCUAAGGAGAAGACUGCGGGUUCGAGUCCCGUACGGAACG [G6A C11U C24U] | ≤ 0.5
GUUCCAUUGGUGUAAUGGUAACGCGUCUCUCUCCUAAGGAGAAGACUGCGGGUUCGAGUCCCGUACAGAACG [G6A C11U C30U G67A] | ≤ 0.5
GUUCCAUUGGUGUAAUGGUAACGCGUCUCCCUCGUAAGGAGAAGACUGCGGGUUCGAAUCCCGUACGGAACG [G6A C11U C34G G58A] | 0.724
GUUCCAUUGGUGUAAUGGUAACGCGUCUCCCUCCUAAGGAGAAGACUGCGGGUUCGAGUCCCGUACGCAACG [G6A C11U G68C] | 0.54
GUUCCAUUGGUGCAAUGGUAACGCGUCUCCCUCCUAAGGAGAGGACUGCGGAUUCGAGUCCCGUACAGAACG [G6A C11U U13C A43G G52A G67A] | ≤ 0.5
GUUCCAUUGGUGCAAUGGUAACGCGUCUCCCUCCUAAGGAGAGGACUGCGGGUUCGAGUCCCGUACUGAACG [G6A C11U U13C A43G G67U] | ≤ 0.5
GUUCCAUUGGUGCAAUGGUAACGCGUCUCCCUCCUAAGGAGAAGACUGCGGGUUCGAGUCCCGUACGGAGCG [G6A C11U U13C A70G] | ≤ 0.5
GUUCCAUUGGUGCAAUGGUAACGCGUGUCCCUCCUAAGGAGAAGACUGCGGGUUCGAGUCCCGUACGGAACG [G6A C11U U13C C27G] | 0.507
GUUCCAUUGGUGCAAUGGUAACGCGUGUCCCUCCUAAGGAGAAGACUGCGGGUUCGAGUCCCGUACGGCACG [G6A C11U U13C C27G A69C] | 0.541
GUUCCAUUGGUGUAAUGGUAACGCGACUCCCUACUAAGGAGAGGACUGCGGGUUCGAGUCCCGUACGGAACG [G6A C11U U26A C33A A43G] | ≤ 0.5
GUUCCAUUGGCGUAAUGGUAAAGCGUCUCCUUCCUAAGGAGAAGACUGCGGGUUCGAGUCCCGUACGCAACG [G6A C22A C31U G68C] | 0.709
GUUCCAUUGGCGUAAUGGUAAAGCGUCUCCCUCCAAAGGAGAAGACUGGGGGUUCGAGUCCCCUACGGAACG [G6A C22A U35A C49G G63C] | ≤ 0.5
GUUCCAUUGGCGUAAUGGUAAGGCGUCUCCCUCCUAGGGAGAAGACAGCGGGUUCGAGUCCCGUACGGACCG [G6A C22G A37G U47A A70C] | ≤ 0.5
GUUCCAUUGGCGUAAUGGUAAGGCGUCUCCCUCCUAAGGAGCAGACUGCGGGUUCGAGUCCUGUACGGAACG [G6A C22G A42C C62U] | ≤ 0.5
GUUCCAUUGGCGUAAUGGUAAGGCGUCUCCUUCCUAAGGAGAAGACUGCGGGUUCGAGUCCCGUACGGAACG [G6A C22G C31U] | 0.771
GUUCCAUUGGCGUAAUGGUAAGGCGUCUCCCUCCUAAGGAGAAGACUGCGGGUUCGAGUCCGGUACGGAACG [G6A C22G C62G] | ≤ 0.5

Variant | yeast fitness
GUUCCAUUGGCGUAAUGGUAAGGCGUCUCCCUCCUAAGGAGAACACUGCGGGUUCGAGUCCCGUACGGACCG [G6A C22G G44C A70C] | ≤ 0.5
GUUCCAUUGGCGUAAUGGUAAGGCGUCUCCCUCCUAAGGAGAAGACUGCGGCUUCGACUCCCGUUCGGAACG [G6A C22G G52C G58C A65U] | ≤ 0.5
GUUCCAUUGGCGUAAUGGUAAGGCGUCUCCCUCCCAAGGAGAAGACUGCGGGUUGGAGUCCCGUACGGAACG [G6A C22G U35C C55G] | ≤ 0.5
GUUCCAUUGGCGUAAUGGUAAGGCGUCUCCCUCCUAAGGAGAAGACAGCGGGUUCGAGUCCCGUGCGGAACG [G6A C22G U47A A65G] | ≤ 0.5
GUUCCAUUGGCGUAAUGGUAAGGCGUCUCCCUCCUAAGGAGAAGACAGCGGGUUCGAGUCCCGUACUGACCG [G6A C22G U47A G67U A70C] | ≤ 0.5
GUUCCAUUGGCGUAAUGGUAAGGCGUCUCCCUCCUAAGGAGAAGACUGCGGGUGCGAGUCCCGUACGGUACG [G6A C22G U54G A69U] | ≤ 0.5
GUUCCAUUGGCGUAAUGGUAAUGCGUCUCCCUCCUAAGGAGAAGACUGCGGGUUCGAGUCCCGUACGGAACG [G6A C22U] | 0.757
GUUCCAUUGGCGUAAUGGUAAUGCGUCUCCCUCCUAAGGCGAAGACUGCGGGUUCGAGUCCCGUACGGAACG [G6A C22U A40C] | ≤ 0.5
GUUCCAUUGGCGUAAUGGUAAUGCGUCUCCCUCCUAAGGCGAAGACUGCGGGUUCGAGUCCCGUACGGUACG [G6A C22U A40C A69U] | 0.63
GUUCCAUUGGCGUAAUGGUAAUGCGUCUCCCUCCUAAGGAGCAGACUGCGGGUUCGAGUCCCGUACGGAACG [G6A C22U A42C] | 0.605
GUUCCAUUGGCGUAAUGGUAAUGCGUCUCCCUCCUAAGGAGCAGACUGCGGAUUCCAGUCCCGUACGGAACG [G6A C22U A42C G52A G56C] | ≤ 0.5
GUUCCAUUGGCGUAAUGGUAAUGCGUGUCCCUCCUGAGGAGAGGACUGCGGGUUCGAGUCCCGUACGGAACG [G6A C22U C27G A36G A43G] | ≤ 0.5
GUUCCAUUGGCGUAAUGGUAAUGCGUCUGCCUCCUAAGGAGAAGACUGCGGGUUCGAGUCCCGUACGGAACG [G6A C22U C29G] | ≤ 0.5
GUUCCAUUGGCGUAAUGGUAAUGCGUCUGCCUCCUAAGGAGGAGACUGCGGGUUCGAGUCCCGUACGGAACG [G6A C22U C29G A42G] | ≤ 0.5
GUUCCAUUGGCGUAAUGGUAAUGCGUCUCGCUCCUGAGGAGAAGACUGCGGGUUCGAGUCCUGUUCGGAACG [G6A C22U C30G A36G C62U A65U] | ≤ 0.5
GUUCCAUUGGCGUAAUGGUAAUGCGUCUCCCUACUAAGGAGAAGACUGCGGGUUUGAGUCACGUACGGAACG [G6A C22U C33A C55U C61A] | ≤ 0.5
GUUCCAUUGGCGUAAUGGUAAUGCGUCUCCCUUCUUAGGAGACGACUGCGGGUUCGAGUUGCGUACGGAGCG [G6A C22U C33U A36U A43C C60U C61G A70G] | ≤ 0.5
GUUCCAUUGGCGUAAUGGUAAUGCGUCUCCCUCGUAAGGAGAAGACUGCGGGUUCCAGUCCCGUACGGAACG [G6A C22U C34G G56C] | 0.693
GUUCCAUUGGCGUAAUGGUAAUGCGUCUCCCUCCUAAGGAGAAGACUGAGGGUUCGAGUCCCGUACGGAACG [G6A C22U C49A] | ≤ 0.5
